Bioassay records: PubChem BioAssay, several laboratories
TPT1 inh: blocks Candida albicans tRNA 2'-phosphotransferase; actives 0.81% (n = 300,000); inhibition, % at 5 µM; AID 1962; recombinant caTPT1, FP RNA substrate dephosphorylation;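 active = inhibition above the mean of all tested compounds plus 3 SD, set per screening campaign, cut at about 24% in these data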
XiGFP reactiv: activators of X-chromosome reactivation in mouse fibroblasts. AID 743238. XiGFP mouse fibroblasts, % GFP-positive cells imaging, 3 d; cells co-treated with 5-aza-dC sensitizer; scaled so ellipticine positive control = 100%. actives 0.055% (n = 360,000). activation, % at 7.58 µM;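 active = mean normalized replicate activation at least 10% and every replicate at or above 10%; inconclusive = only one of the two criteria met; inactive = mean below 10% and not all replicates reach 10%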
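Material: SV40-immortalized XiGFP fibroblast cells, line 68-5-11 | Buffer or medium: DMEM containing 5-aza-dC | Dosing: One concentration, pinned | Times: 3 d treatment, 15 min room-temperature fixation | Controls: Ellipticine 6 µM positive control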
aDG glyco act: increases alpha dystroglycan glycosylation; AID 624168; activation, % at 10 µM; Pro5-aDG cells, alpha-DG glycosylation AlphaScreen (IIH6); 0% Pro5, 100% B10-LARGE cell signal; actives 0.22% (n = 360,000);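 active = activation of at least 8% versus controls, or a plate z-score of at least 8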;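 note: Pro5 are CHO cells carrying HIG-tagged alpha-DG that lacks glycosylation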
Rpn11 block: Rpn11 (human) deubiquitinase inhibition. O00487. human 26S proteasome, Ub4-pepOG fluorescence polarization; 20S core pre-blocked with epoxomicin. inhibition, % at 20 µM. actives 0.59% (n = 360,000). AID 588493;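 active = inhibition at 20 µM, scaled to each plate's controls, above about 33%, limit read from the data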
HNF4A DNA FP: change in binding of human HNF4 alpha to DNA; actives 0.3% (n = 360,000); activity change, % at 10 µM; P41235; HNF4a-FITC DNA binding, fluorescence polarization, 1 h; in the data active = activity change above about 30%, passing the limit was not always enough
CSN deneddyl inh: blocks human CSN-mediated cullin deneddylation | Purified CSN, SCF-Nedd8-OG deneddylation, fluorescence polarization | inhibition, % at 12.5 µM | actives 0.38% (n = 360,000);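 active = pattern-corrected inhibition above about 35%, with an unprinted fluorescence ratio check between 0.5 and 1.5, limit read from the data, passing the limit was not always enough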
Target sequence (Q92905 whole entry, looked up, one chain of several): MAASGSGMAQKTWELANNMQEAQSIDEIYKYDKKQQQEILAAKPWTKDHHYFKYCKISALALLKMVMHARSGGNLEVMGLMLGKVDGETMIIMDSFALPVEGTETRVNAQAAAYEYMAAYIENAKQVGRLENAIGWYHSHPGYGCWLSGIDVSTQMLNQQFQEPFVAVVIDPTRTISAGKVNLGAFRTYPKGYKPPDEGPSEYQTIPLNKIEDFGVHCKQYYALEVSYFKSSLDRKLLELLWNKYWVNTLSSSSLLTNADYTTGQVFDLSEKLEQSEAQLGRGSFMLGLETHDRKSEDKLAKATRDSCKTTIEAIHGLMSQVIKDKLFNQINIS
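Assay system: purified human Csn5 enzyme expressed in HEK293T cells; Input: 0.24 nM Csn5 enzyme, final concentration; Reagent: 10 nM SCFSkp2-Nedd8OG; Compound dosing: 12.5 µM single point; Times: reaction 90 min, room temperature; Technique: fluorescence polarization readout.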
aDG glyco conf: alpha-DG glycosylation activation, confirmation; actives 17% (n = 600); Pro5-aDG cells, IIH6 AlphaLISA; scaled to LARGE-overexpressing B10 cells as 100%; activation, % at 10 µM (by protocol); shares compounds with aDG glyco act;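 active = activation of at least 7% in one or more replicates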;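 note: cells exposed to compound for two days before detection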
CSN5 deneddyl: Csn5 (human) deneddylation inhibition, single-concentration validation. actives 62% (n = 540). AID 720654. inhibition, % at 16.6 µM. Csn5 deneddylation of SCF-Nedd8OG, fluorescence polarization, 90 min. shares compounds with CSN deneddyl inh; in the data active = inhibition above about 50%
MMP2 cntr CSN: blocks human MMP-2 in a CSN deneddylation counter-screen. shares compounds with CSN deneddyl inh. recombinant MMP-2, FRET substrate fluorescence, 60 min. inhibition, % at 16.6 µM. actives 33% (n = 540);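 active = corrected plate-normalized z-score of 5 or more, or -5 or less, or inhibition of 15% or more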
Thrombin cntr: blocks bovine thrombin in a CSN deneddylation counter-screen. shares compounds with CSN deneddyl inh. bovine thrombin cleavage of Ub4-pepOG, fluorescence polarization. inhibition, % at 16.6 µM. actives 49% (n = 540);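 active = inhibition at or above a set limit, with a fluorescence interference ratio between 0.5 and a set maximum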
Numbers stand for hits; ! = not confirmed by another sample. Rows were chosen to be rich in hits. Some 1.3% of all compounds tested hit in one or more screens of this group.

Results for Clc1cccc(N2Cc3cc(-c4ccccc4)ccc3-n3nncc3C2)c1 ?
XiGFP reactiv: inactive; aDG glyco act: inactive; Rpn11 block: inactive; HNF4A DNA FP: inactive; CSN deneddyl inh: 69.0; CSN5 deneddyl: 66.1; MMP2 cntr CSN: inactive; Thrombin cntr: 24.7

Results for CN(C)[C@@H]1C(=O)C(C(N)=O)=C(O)[C@@]2(O)C(=O)C3=C(O)c4c(O)cccc4[C@@](C)(O)C3[C@H](O)C12 (stereo not given in full) ?
TPT1 inh: inactive; XiGFP reactiv: inactive; aDG glyco act: inactive; HNF4A DNA FP: inactive; CSN deneddyl inh: 36.6!; CSN5 deneddyl: 88.8; MMP2 cntr CSN: inactive; Thrombin cntr: inactive

What do the screens show for `CS(=O)(=O)N1C[C@@H]2C(c3ccccc3)[C@H](C1)N2CC1CC1` (stereo not given in full)?
XiGFP reactiv: inactive

What do the screens show for `Cc1cccc(-n2c(O)c(/C=C3/C(c4ccccc4)=Nc4ccccc43)c(=O)[nH]c2=O)c1`?
TPT1 inh: inactive; XiGFP reactiv: inactive; aDG glyco act: inactive; Rpn11 block: inactive; HNF4A DNA FP: inactive; CSN deneddyl inh: inactive

Results for CCOC(=O)c1c(/N=C/C2C(=O)NC(=S)NC2=O)sc(C)c1C ?
TPT1 inh: inactive

Results for O=C1NC(=O)C(=Cc2ccsc2)C(=O)N1 ?
TPT1 inh: inactive; XiGFP reactiv: inactive; aDG glyco act: inactive; Rpn11 block: inactive; HNF4A DNA FP: inactive; CSN deneddyl inh: inactive

Results for O=c1c2ccccc2nc(/C=C/c2ccc([N+](=O)[O-])o2)n1-c1ccc(O)cc1 ?
XiGFP reactiv: inconclusive; aDG glyco act: inactive; HNF4A DNA FP: inactive; CSN deneddyl inh: 49.6; CSN5 deneddyl: 65.4; MMP2 cntr CSN: inactive; Thrombin cntr: 45.7

Results for CCCCn1c(=O)c(C=Nc2ccc(Cl)cc2)c(O)n(Cc2ccco2)c1=O ?
TPT1 inh: inactive; XiGFP reactiv: inactive; aDG glyco act: inactive; HNF4A DNA FP: inactive; CSN deneddyl inh: inactive

What do the screens show for `CN1[C@@H]2CN(CC(F)(F)F)C[C@H]1C2c1ccc(Br)cc1` (stereo not given in full)?
XiGFP reactiv: inactive

Results for O=C(O)C[C@H]1CC[C@@H]2NC[C@H](O)COC[C@H]2O1 ?
XiGFP reactiv: inactive

Results for CC1=C(O)C(=O)C=C2C1=CC=C1C2(C)CCC2(C)C3CC(C)(C(=O)O)CCC3(C)CCC12C (stereo not given) ?
XiGFP reactiv: inactive; aDG glyco act: inactive; Rpn11 block: inactive; HNF4A DNA FP: inactive; CSN deneddyl inh: 42.0; MMP2 cntr CSN: inactive; Thrombin cntr: inactive

Results for Cc1cc(N(CCCl)CCCl)ccc1C=Cc1ccncn1 ?
XiGFP reactiv: inactive; aDG glyco act: inactive; HNF4A DNA FP: 66.7; CSN deneddyl inh: 40.7; CSN5 deneddyl: 53.3; MMP2 cntr CSN: inactive; Thrombin cntr: 36.9

How did CCCCn1c(NS(=O)(=O)c2ccccc2)c(C(=O)OCC)c2nc3ccccc3nc21 do in these assays?
TPT1 inh: inactive; aDG glyco act: inactive; Rpn11 block: inactive; HNF4A DNA FP: inactive; CSN deneddyl inh: 62.6; CSN5 deneddyl: 103.0; MMP2 cntr CSN: inactive; Thrombin cntr: inactive

Results for COC(=O)C1=Nc2ccccc2/C1=C\c1c(O)n(-c2cc(OC)ccc2OC)c(=O)[nH]c1=O ?
TPT1 inh: inactive; XiGFP reactiv: inactive; aDG glyco act: inactive; Rpn11 block: inactive; HNF4A DNA FP: inactive; CSN deneddyl inh: inactive

Results for Cn1ncnc2c(=O)n(C)c(=O)nc1-2 ?
TPT1 inh: inactive; aDG glyco act: inactive; Rpn11 block: inactive; HNF4A DNA FP: inactive; CSN deneddyl inh: 74.1; CSN5 deneddyl: inactive; MMP2 cntr CSN: inactive; Thrombin cntr: inactive

Results for Cc1ccnc(-n2c(C)nc3ccccc3c2=O)c1 ?
TPT1 inh: inactive; aDG glyco act: 7.8; Rpn11 block: inactive; HNF4A DNA FP: inactive; CSN deneddyl inh: inactive; aDG glyco conf: 0.6
